# ChEMBL document CHEMBL3352550, “Discovery and optimization of 4,5-diarylisoxazoles as potent dual inhibitors of pyruvate dehydrogenase kinase and heat shock protein 90” (J Med Chem, 2014)
# pIC50: −log10 of the molar value. Calls of active or inactive are those of the source. The calls are words filed in the database; no cut-off is given here.
# How the values were obtained:
# NCI-H1299 [1] = assay: Reduction in oxygen consumption rate in human NCI-H1299 cells incubated for 12 hrs; type: functional, cell-based
# Method in brief: (§1)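 Cells pre-treated with varying concentrations of compound for 12 h, then oxygen consumption rate and extracellular acidification rate measured on an XF96 extracellular flux analyzer; ECAR/OCR ratio calculated from these readings.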
# NCI-H1299 [2] = assay: Reduction in extracellular acidification rate in human NCI-H1299 cells at 10 mM incubated for 12 hrs; type: functional, cell-based
# Method in brief: (§2)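 NCI-H1299 cells were pre-treated with compound for 12 h, then oxygen consumption rate and extracellular acidification rate were read on an XF96 extracellular flux analyzer.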
# NCI-H1299 [3] = assay: Increase in oxygen consumption rate in human NCI-H1299 cells at 10 mM incubated for 12 hrs; type: functional, cell-based; method in brief: as §2
# [4] = target: T1, [Pyruvate dehydrogenase (acetyl-transferring)] kinase isozyme 1, mitochondrial (Homo sapiens, UniProt Q15118); conditions: NCI-H1299, 10 mM
# NCI-H1299 [5] = assay: Increase in oxygen consumption rate/extracellular acidification rate ratio in human NCI-H1299 cells at incubated for 12 hrs; type: functional, cell-based
# [6] = target: T1, [Pyruvate dehydrogenase (acetyl-transferring)] kinase isozyme 1, mitochondrial; assay: Inhibition of recombinant PDHK1 (unknown origin) expressed in Escherichia coli at 10 uM incubated for 1 hr by ELISA
# Method in brief: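 Recombinant His6-SUMO-PDHK1 was expressed in E. coli and purified on nickel resin. It was used at 0.25 µg/well on immobilized PDHA1 substrate (0.5 µg/well) with 10 µM ATP in 50 mM HEPES, 10 mM MgCl2 and 1 mM EGTA. Compounds were screened at 10 µM and percent inhibition was recorded. Detection used anti-p-PDHA1(S293) for 1 h and HRP secondary antibody for 1 h, then o-phenylenediamine, read at OD490.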
# [7] = target: T1, [Pyruvate dehydrogenase (acetyl-transferring)] kinase isozyme 1, mitochondrial; assay: Inhibition of recombinant PDHK1 (unknown origin) expressed in Escherichia coli incubated for 1 hr by ELISA
# Heat shock protein HSP90 [8] = target: T2, Heat shock protein HSP90 (Homo sapiens, UniProt P07900+P08238); assay: Inhibition of geldanamycin-BODIPY binding to full-length HSP90 (unknown origin) by fluorescence polarization based competition assay; type: protein assay
# Method in brief: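 Fluorescence polarization competition using full-length HSP90 and geldanamycin-BODIPY as probe.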
# Heat shock protein HSP90 [9] = target: T2, Heat shock protein HSP90; assay: Inhibition of HSP90 in human NCI-H1299 cells assessed as reduction in AKT protein levels at 10 uM incubated for 12 hrs by immunoblotting method; type: cell-based
# Method in brief: (§3)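 NCI-H1299 cells were treated for 12 h and lysed in RIPA buffer with protease inhibitors. Equal protein was loaded per lane, run on a gel and transferred to nitrocellulose. Membranes were blocked in TBST with 3% BSA for 1 h at room temperature, then probed with primary antibody for 2 h and secondary antibody for 1 h, both at room temperature. Bands were detected by ECL.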
# Heat shock protein HSP90 [10] = target: T2, Heat shock protein HSP90; assay: Inhibition of HSP90 in human NCI-H1299 cells assessed as reduction in HER2 protein levels at 10 uM incubated for 12 hrs by immunoblotting method; type: cell-based; method in brief: as §3
# Heat shock protein HSP90 [11] = target: T2, Heat shock protein HSP90; assay: Inhibition of HSP90 in human NCI-H1299 cells assessed as reduction in c-MET protein levels at 10 uM incubated for 12 hrs by immunoblotting method; type: cell-based; method in brief: as §3
# Heat shock protein HSP90 [12] = target: T2, Heat shock protein HSP90; assay: Inhibition of HSP90 in human NCI-H1299 cells assessed as increase in HSP70 protein levels at 10 uM incubated for 12 hrs by immunoblotting method; type: cell-based; method in brief: as §3
# [13] = Apparent permeability from apical to basolateral side in human Caco2 cells; conditions: Caco-2
# [14] = Apparent permeability from basolateral to apical side in human Caco2 cells; conditions: Caco-2
# [15] = Efflux ratio in human Caco2 cells; conditions: Caco-2
# [16] = target: [Pyruvate dehydrogenase (acetyl-transferring)] kinase isozyme 2, mitochondrial (Homo sapiens, UniProt Q15119); assay: Inhibition of recombinant PDHK2 (unknown origin) expressed in Escherichia coli incubated for 1 hr by ELISA
# [17] = target: T3, [Pyruvate dehydrogenase (acetyl-transferring)] kinase isozyme 3, mitochondrial (Homo sapiens, UniProt Q15120); assay: Inhibition of recombinant PDHK3 (unknown origin) expressed in Escherichia coli incubated for 1 hr by ELISA
# [18] = target: [Pyruvate dehydrogenase (acetyl-transferring)] kinase isozyme 4, mitochondrial (Homo sapiens, UniProt Q16654); assay: Inhibition of recombinant PDHK4 (unknown origin) expressed in Escherichia coli incubated for 1 hr by ELISA
# NCI-H1299 [19] = assay: Reduction in extracellular acidification rate in human NCI-H1299 cells at 10 uM incubated for 12 hrs; type: functional, cell-based; method in brief: as §1
# NCI-H1299 [20] = assay: Reduction in oxygen consumption rate in human NCI-H1299 cells at 10 uM incubated for 12 hrs; type: functional, cell-based; method in brief: as §1
# NCI-H1299 [21] = assay: Increase in oxygen consumption rate/extracellular acidification rate ratio in human NCI-H1299 cells at 10 uM incubated for 12 hrs; type: functional, cell-based
# NCI-H1299 [22] = assay: Increase in ROS production in human NCI-H1299 cells at incubated for 12 hrs by DCFH-DA staining based fluorescence assay; type: functional, cell-based
# Method in brief: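 Cells loaded with 5 µmol/L DCFH-DA in fresh medium for 30 min after compound treatment, washed with PBS, and intracellular ROS read as fluorescence intensity by flow cytometry.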
# NCI-H1299 [23] = assay: Antiproliferative activity against human NCI-H1299 cells after 72 hrs by CCK8 assay; type: functional, cell-based
# Method in brief: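 NCI-H1299 cells seeded at 3000 per well; test compound at a range of concentrations added the next day, vehicle DMSO as control; proliferation read by CCK8 kit after 72 h; IC50 derived from dose–response.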
# [24] = target: T1, [Pyruvate dehydrogenase (acetyl-transferring)] kinase isozyme 1, mitochondrial; conditions: NCI-H1299, 10 uM
# [25] = target: T1, [Pyruvate dehydrogenase (acetyl-transferring)] kinase isozyme 1, mitochondrial; assay: Inhibition of PDHK1 (unknown origin)
# [26] = target: T3, [Pyruvate dehydrogenase (acetyl-transferring)] kinase isozyme 3, mitochondrial; assay: Inhibition of PDHK3 (unknown origin)
# Method in brief: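 PDHK3 was expressed in E. coli as a His6-SUMO fusion and purified on nickel resin. The substrate was His6-SUMO-PDHA1, immobilized at 0.5 µg/well, with enzyme at 0.25 µg/well and 10 µM ATP in 50 mM HEPES, 10 mM MgCl2 and 1 mM EGTA. Phosphorylation was detected with anti-p-PDHA1(S293) for 1 h, then HRP secondary antibody for 1 h. Colour was developed with o-phenylenediamine and read at OD490. IC50 came from a four-parameter fit.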
# T1 sequence (Q15118 whole entry): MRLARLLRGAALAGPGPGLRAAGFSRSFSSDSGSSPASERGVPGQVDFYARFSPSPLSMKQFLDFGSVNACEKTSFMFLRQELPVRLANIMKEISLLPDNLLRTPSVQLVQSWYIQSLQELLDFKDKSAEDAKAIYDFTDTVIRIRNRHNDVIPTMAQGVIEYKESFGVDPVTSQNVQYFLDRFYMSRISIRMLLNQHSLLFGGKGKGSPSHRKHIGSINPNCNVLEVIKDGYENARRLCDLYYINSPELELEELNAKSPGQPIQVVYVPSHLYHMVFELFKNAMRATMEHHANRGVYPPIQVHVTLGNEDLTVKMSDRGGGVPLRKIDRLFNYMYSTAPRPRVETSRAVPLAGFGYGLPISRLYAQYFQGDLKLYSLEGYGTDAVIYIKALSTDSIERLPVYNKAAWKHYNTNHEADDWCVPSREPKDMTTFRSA
# T3 sequence (Q15120 whole entry): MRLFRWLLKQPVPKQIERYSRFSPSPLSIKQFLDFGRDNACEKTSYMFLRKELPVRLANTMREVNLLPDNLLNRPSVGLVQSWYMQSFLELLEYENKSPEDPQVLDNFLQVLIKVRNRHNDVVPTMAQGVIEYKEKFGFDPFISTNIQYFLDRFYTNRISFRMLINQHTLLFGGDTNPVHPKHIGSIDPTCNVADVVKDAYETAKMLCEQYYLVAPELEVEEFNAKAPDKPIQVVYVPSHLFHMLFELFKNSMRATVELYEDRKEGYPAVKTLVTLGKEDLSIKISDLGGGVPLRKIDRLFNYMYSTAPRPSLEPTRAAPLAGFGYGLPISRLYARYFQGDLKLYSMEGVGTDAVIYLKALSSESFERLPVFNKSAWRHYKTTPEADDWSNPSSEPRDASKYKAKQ
# [Pyruvate dehydrogenase (acetyl-transferring)] kinase isozyme 4, mitochondrial, sequence (Q16654 whole entry): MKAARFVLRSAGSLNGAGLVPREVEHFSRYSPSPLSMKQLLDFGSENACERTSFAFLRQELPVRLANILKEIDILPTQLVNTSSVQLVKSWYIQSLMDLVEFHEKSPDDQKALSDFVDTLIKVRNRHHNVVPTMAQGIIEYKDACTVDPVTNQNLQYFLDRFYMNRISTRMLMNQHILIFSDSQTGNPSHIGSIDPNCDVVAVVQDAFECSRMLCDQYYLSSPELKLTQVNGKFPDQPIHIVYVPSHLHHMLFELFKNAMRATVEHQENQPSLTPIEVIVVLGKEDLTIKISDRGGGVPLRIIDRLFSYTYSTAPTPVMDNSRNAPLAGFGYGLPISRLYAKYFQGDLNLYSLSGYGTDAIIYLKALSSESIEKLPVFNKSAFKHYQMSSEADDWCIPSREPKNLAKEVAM
Compound,inhibition [6],pIC50 [7],IC50 (Heat shock protein HSP90 [8]),inhibition (Heat shock protein HSP90 [9]),inhibition (Heat shock protein HSP90 [10]),inhibition (Heat shock protein HSP90 [11]),inhibition (Heat shock protein HSP90 [12]),Papp A→B [13],Papp B→A [14],efflux ratio [15],other results
CC(C)NCCCn1c(Sc2cc3c(cc2I)OCO3)nc2c(N)ncnc21,–,–,–,–,–,–,–,–,–,–,inhibition (NCI-H1299 [1]): Active
O=C(O)C(Cl)Cl,–,–,–,–,–,–,–,–,–,–,inhibition (NCI-H1299 [2]): Active; inhibition (NCI-H1299 [3]): Active; inhibition [4]: Active
CC1(C)CC(=O)c2c(C(F)(F)F)nn(-c3ccc(C(N)=O)c(N[C@H]4CC[C@H](O)CC4)c3)c2C1,–,–,–,–,–,–,–,–,–,–,Activity (NCI-H1299 [5]): inactive
COc1ccccc1N1CCN(C(=O)/C=C/c2noc(-c3cc(Cl)c(O)cc3O)c2-c2ccc(O)cc2)CC1,> 50%,6.22,512 nM,Active,Active,Active,Active,11.2 ×10⁻⁶ cm/s,15.5 ×10⁻⁶ cm/s,1.38,"pIC50 [16]: 5.95; pIC50 [17]: 5.27; pIC50 [18]: 5.76; inhibition (NCI-H1299 [19]): Active; inhibition (NCI-H1299 [20]): Active; Activity (NCI-H1299 [21]): Active; Activity (NCI-H1299 [22]): Active; inhibition (NCI-H1299 [23]): Dose-dependent effect; pIC50 (NCI-H1299 [23]; NCI-H1299, 72 h): 5.04; inhibition [24]: Active"
COc1cccc(N2CCN(C(=O)/C=C/c3noc(-c4cc(Cl)c(O)cc4O)c3-c3ccc(O)cc3)CC2)c1,> 50%,6.11,666 nM,Active,Active,Active,Active,6.54 ×10⁻⁶ cm/s,15 ×10⁻⁶ cm/s,2.29,–
COc1ccc(-c2c(/C=C/C(=O)N3CCN(c4ncccn4)CC3)noc2-c2cc(Cl)c(O)cc2O)cc1,> 50%,5.97,208 nM,Active,Active,Active,Active,6.9 ×10⁻⁶ cm/s,5.09 ×10⁻⁶ cm/s,0.74,–
COc1ccc(-c2c(C(=O)NC3CCN(Cc4ccccc4)CC3)noc2-c2cc(Cl)c(O)cc2O)cc1,> 50%,7.60,36 nM,Active,Active,Active,Active,–,–,–,–
COc1ccc(CN2CCC(NC(=O)c3noc(-c4cc(Cl)c(O)cc4O)c3-c3ccc(OC)cc3)CC2)cc1,> 50%,7.77,16 nM,Active,Active,Active,Active,0.962 ×10⁻⁶ cm/s,8.7 ×10⁻⁶ cm/s,9.04,–
C[C@@H]1C[C@H]2O[C@@H]2/C=C\C=C\C(=O)Cc2c(Cl)c(O)cc(O)c2C(=O)O1 [RADICICOL],–,–,–,–,–,–,–,–,–,–,pIC50 [25]: 3.40; pIC50 [26]: 3.64
CO[C@H]1/C=C\C=C(/C)C(=O)NC2=CC(=O)C(NCCN(C)C)=C(C[C@@H](C)C[C@H](OC)[C@H](O)[C@@H](C)/C=C(\C)[C@@H]1OC(N)=O)C2=O,–,–,–,–,–,–,–,–,–,–,inhibition (NCI-H1299 [1]): Active
COc1ccc(-c2c(C(=O)NC3CCN(CC4CC4)CC3)noc2-c2cc(Cl)c(O)cc2O)cc1,> 50%,7.55,39 nM,Active,Active,Active,Active,–,–,–,–
CC(C)c1cc(-c2n[nH]c(=O)n2-c2ccc3c(ccn3C)c2)c(O)cc1O,–,–,–,–,–,–,–,–,–,–,Activity (NCI-H1299 [5]): inactive
COc1c(C)cnc(Cn2cnc3c(Cl)nc(N)nc32)c1C,–,–,–,–,–,–,–,–,–,–,inhibition (NCI-H1299 [1]): Active
